From ChEMBL document CHEMBL1138578, “Synthesis and antibacterial activity of nitroaryl thiadiazole-gatifloxacin hybrids” (Eur J Med Chem, 2009) come the findings set out here.

One experiment concerns Bacillus subtilis. Description: Antibacterial activity against Bacillus subtilis ATCC 6051 after 18 hrs by conventional agar dilution method. Format: functional. The note with it: ATCC 6051, 18 h. The essentials:
(§1)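 Twofold dilutions in DMSO (1 mL) mixed into molten Mueller–Hinton agar (19 mL) at 50 °C. Inocula adjusted at 600 nm to about 0.5 McFarland (1.5 × 10⁸ CFU/mL), then diluted in 0.85% saline to 10⁷ CFU/mL. Plates spot-inoculated at 10⁴ CFU/spot and incubated 35–37 °C for 18 h. MIC is the lowest concentration giving no visible growth. DMSO-only control plates included.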
Background: In agar dilution the substance is mixed into plates at graded concentrations.

The test system of experiment [1] is Staphylococcus epidermidis. Put plainly: Antibacterial activity against Staphylococcus epidermidis ATCC 4940 after 18 hrs by conventional agar dilution method. Format: functional. The note with it: ATCC 4940, 18 h. The essentials:
as §1

Another experiment deals with Streptococcus pneumoniae. Put plainly: Antibacterial activity against Streptococcus pneumoniae ATCC 1240 after 18 hrs by conventional agar dilution method. The format is functional. Conditions: ATCC 1240, 18 h. The essentials:
as §1

A further experiment relates to Shigella flexneri. Description: Antibacterial activity against Shigella flexneri NCTC 8516 after 18 hrs by conventional agar dilution method. The note with it: NCTC 8516, 18 h. The format is functional. The essentials:
as §1

A further experiment relates to Pseudomonas aeruginosa. Description: Antibacterial activity against Pseudomonas aeruginosa ATCC 27853 after 18 hrs by conventional agar dilution method. The format is functional. The note with it: ATCC 27853, 18 h. The essentials:
as §1

The subject of a further experiment is Escherichia coli. Description: Antibacterial activity against Escherichia coli ATCC 25922 after 18 hrs by conventional agar dilution method. Format: functional. Conditions: ATCC 25922, 18 h. The essentials: as §1
For the next experiment, the system named is Klebsiella pneumoniae. Put plainly: Antibacterial activity against Klebsiella pneumoniae ATCC 10031 after 18 hrs by conventional agar dilution method. Format: functional. The note with it: ATCC 10031, 18 h. The essentials:
as §1

A further experiment has as its system Serratia marcescens. Put plainly: Antibacterial activity against Serratia marcescens PTCC 1111 after 18 hrs by conventional agar dilution method. Conditions: PTCC 1111, 18 h. Format: functional. The essentials: as §1
Another experiment relates to Staphylococcus aureus. Description: Antibacterial activity against Staphylococcus aureus ATCC 25923 after 18 hrs by conventional agar dilution method. The note with it: ATCC 25923, 18 h. The format is functional. The essentials:
as §1

For experiment [2], the system named is Salmonella enterica subsp. enterica serovar Typhi str. CT18. Description: Antibacterial activity against Salmonella typhi ATCC 19430 after 18 hrs by conventional agar dilution method. The format is functional. Conditions: ATCC 19430, 18 h. The essentials: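 Twofold dilutions in DMSO mixed into molten Mueller–Hinton agar at 50 °C. Inoculum adjusted at 600 nm to about 0.5 McFarland (1.5 ×10⁸ CFU/mL), then diluted in 0.85% saline to 10⁷ CFU/mL. Plates spot-inoculated at 10⁴ CFU/spot and incubated at 35–37 °C for 18 h. MIC taken as the lowest concentration with no visible growth. DMSO solvent control run at matching dilutions.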

For the next experiment, the system named is Enterococcus faecalis. Put plainly: Antibacterial activity against Enterococcus faecalis NCTC 6013 after 18 hrs by conventional agar dilution method. The format is functional. Conditions: NCTC 6013, 18 h. The essentials:
as §1

Experiment [3] in a line: Cytotoxicity against mouse NIH/3T3 cells after 72 hrs by MTT assay. The format is cell-based. Conditions: NIH3T3, 72 h. The essentials:
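Exponential-phase NIH/3T3 fibroblasts trypsinized and diluted in complete medium to 5 × 10⁴ cells/mL, then plated in 96-well plates. Serial compound dilutions added, each in triplicate, with cell-only wells as the viability control. Incubation 72 h, then MTT (5 mg/mL solution) added for 1 h and the medium replaced for colorimetric read-out.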

A further experiment has as its system Micrococcus luteus. Put plainly: Antibacterial activity against Micrococcus luteus ATCC 1110 after 18 hrs by conventional agar dilution method. The format is functional. The note with it: ATCC 1110, 18 h. The essentials: as §1

In brackets after ≈: the same amount, converted by molar mass. Some results are limits rather than exact numbers.

Usually MIC stands for the least concentration at which growth counts as inhibited. Read a low MIC as greater potency. Usually IC50 stands for the point on the concentration scale where inhibition reaches its midpoint. Low readings indicate greater potency in that assay, high ones weaker potency in that assay. On to `COc1c(N2CCN(c3nnc(-c4ncc([N+](=O)[O-])n4C)s3)C(C)C2)c(F)cc2c(=O)c(C(=O)O)cn(C3CC3)c12` (stereo unspecified), for which the minimal inhibitory concentration (MIC) with Bacillus subtilis is 0.5 µg/mL (≈ 0.855 µM); in [1] it was 0.5 µg/mL (≈ 0.855 µM); in the experiment on Streptococcus pneumoniae, 1 µg/mL (≈ 1.71 µM); with Shigella flexneri it was 1 µg/mL (≈ 1.71 µM); against Pseudomonas aeruginosa, greater than 64 µg/mL; against Escherichia coli, 16 µg/mL (≈ 27.4 µM). For the same molecule, the MIC in the experiment on Klebsiella pneumoniae stood at 0.5 µg/mL (≈ 0.855 µM); against Serratia marcescens it was 64 µg/mL (≈ 109 µM); in the experiment on Staphylococcus aureus, 0.0313 µg/mL (≈ 0.0535 µM); in [2], 0.25 µg/mL (≈ 0.428 µM); against Enterococcus faecalis it was 4 µg/mL (≈ 6.84 µM); with Micrococcus luteus, 2 µg/mL (≈ 3.42 µM). The same molecule yielded a half-maximal inhibitory concentration (IC50) in experiment [3] of 246 µM.
Consider `COc1c(N2CCN(c3nnc(-c4ccccc4[N+](=O)[O-])s3)C(C)C2)c(F)cc2c(=O)c(C(=O)O)cn(C3CC3)c12` (stereo unspecified), for which the minimum inhibitory concentration (MIC) is 0.0625 µg/mL (≈ 0.108 µM) in the experiment on Bacillus subtilis; 0.0625 µg/mL (≈ 0.108 µM) in experiment [1]; 0.25 µg/mL (≈ 0.431 µM) in the experiment with Streptococcus pneumoniae; 16 µg/mL (≈ 27.6 µM) against Shigella flexneri; greater than 64 µg/mL in the experiment with Pseudomonas aeruginosa; 16 µg/mL (≈ 27.6 µM) with Escherichia coli. The minimal inhibitory concentration (MIC) against Klebsiella pneumoniae was 64 µg/mL (≈ 110 µM); in the experiment on Serratia marcescens, 16 µg/mL (≈ 27.6 µM); in the experiment on Staphylococcus aureus, 32 µg/mL (≈ 55.1 µM); in [2], 16 µg/mL (≈ 27.6 µM); in the experiment with Enterococcus faecalis, 2 µg/mL (≈ 3.44 µM); with Micrococcus luteus, 0.5 µg/mL (≈ 0.861 µM). Also, in [3], the IC50 stood at 168 µM.
Turning to `COc1c(N2CCN(c3nnc(-c4ccc([N+](=O)[O-])cc4)s3)C(C)C2)c(F)cc2c(=O)c(C(=O)O)cn(C3CC3)c12` (stereo unspecified), the MIC in the experiment with Bacillus subtilis was 0.0313 µg/mL (≈ 0.0539 µM); in experiment [1] it was 0.0625 µg/mL (≈ 0.108 µM); with Streptococcus pneumoniae, 0.0625 µg/mL (≈ 0.108 µM); in the experiment on Shigella flexneri it was 8 µg/mL (≈ 13.8 µM); in the experiment on Pseudomonas aeruginosa, greater than 64 µg/mL; in the experiment with Escherichia coli, 16 µg/mL (≈ 27.6 µM). Besides, the minimal inhibitory concentration (MIC) against Klebsiella pneumoniae came to 64 µg/mL (≈ 110 µM); against Serratia marcescens, 16 µg/mL (≈ 27.6 µM); against Staphylococcus aureus, 32 µg/mL (≈ 55.1 µM); in experiment [2], 8 µg/mL (≈ 13.8 µM); against Enterococcus faecalis, 1 µg/mL (≈ 1.72 µM); with Micrococcus luteus, 0.25 µg/mL (≈ 0.431 µM). For the same molecule, the midpoint of inhibition in experiment [3], the IC50, lay at 223 µM.
On to `COc1c(N2CCN(c3nnc(-c4ccc([N+](=O)[O-])s4)s3)C(C)C2)c(F)cc2c(=O)c(C(=O)O)cn(C3CC3)c12` (stereo unspecified), for which the MIC against Bacillus subtilis is 0.5 µg/mL (≈ 0.852 µM); in [1] it was 0.125 µg/mL (≈ 0.213 µM); against Streptococcus pneumoniae, 0.25 µg/mL (≈ 0.426 µM); against Shigella flexneri, 1 µg/mL (≈ 1.7 µM); in the experiment with Pseudomonas aeruginosa, greater than 64 µg/mL; against Escherichia coli, 32 µg/mL (≈ 54.5 µM). The minimal inhibitory concentration (MIC) in the experiment with Klebsiella pneumoniae stood at 16 µg/mL (≈ 27.3 µM); against Serratia marcescens, 8 µg/mL (≈ 13.6 µM); against Staphylococcus aureus it was 0.5 µg/mL (≈ 0.852 µM); in experiment [2] it was 1 µg/mL (≈ 1.7 µM); in the experiment with Enterococcus faecalis it was 2 µg/mL (≈ 3.41 µM); in the experiment on Micrococcus luteus, 4 µg/mL (≈ 6.82 µM). For the same molecule, in experiment [3], the IC50 is 243 µM.
Take `COc1c(N2CCN(c3nnc(-c4ccc([N+](=O)[O-])o4)s3)C(C)C2)c(F)cc2c(=O)c(C(=O)O)cn(C3CC3)c12` (stereo unspecified): the MIC is 0.0039 µg/mL (≈ 0.00684 µM) in the experiment on Bacillus subtilis; 0.0078 µg/mL (≈ 0.0137 µM) in [1]; 0.25 µg/mL (≈ 0.438 µM) in the experiment on Streptococcus pneumoniae; 0.5 µg/mL (≈ 0.876 µM) in the experiment on Shigella flexneri; greater than 64 µg/mL in the experiment with Pseudomonas aeruginosa; 1 µg/mL (≈ 1.75 µM) with Escherichia coli. For the same molecule, the MIC against Klebsiella pneumoniae was 1 µg/mL (≈ 1.75 µM); against Serratia marcescens, 8 µg/mL (≈ 14 µM); in the experiment on Staphylococcus aureus, 0.125 µg/mL (≈ 0.219 µM); in [2] it was 1 µg/mL (≈ 1.75 µM); with Enterococcus faecalis it was 0.125 µg/mL (≈ 0.219 µM); in the experiment on Micrococcus luteus it was 0.125 µg/mL (≈ 0.219 µM). Moreover, the IC50 in experiment [3] was determined as 238 µM.
Regarding `COc1c(N2CCN(c3nnc(-c4cccc([N+](=O)[O-])c4)s3)C(C)C2)c(F)cc2c(=O)c(C(=O)O)cn(C3CC3)c12` (stereo unspecified), the minimal inhibitory concentration (MIC) in the experiment with Bacillus subtilis is 32 µg/mL (≈ 55.1 µM); in experiment [1], 0.0313 µg/mL (≈ 0.0539 µM); against Streptococcus pneumoniae, 1 µg/mL (≈ 1.72 µM); in the experiment with Shigella flexneri, greater than 64 µg/mL; in the experiment with Pseudomonas aeruginosa, greater than 64 µg/mL; in the experiment on Escherichia coli, greater than 64 µg/mL. The MIC was greater than 64 µg/mL in the experiment on Klebsiella pneumoniae; greater than 64 µg/mL in the experiment with Serratia marcescens; greater than 64 µg/mL with Staphylococcus aureus; greater than 64 µg/mL in experiment [2]; greater than 64 µg/mL in the experiment with Enterococcus faecalis; 1 µg/mL (≈ 1.72 µM) against Micrococcus luteus. For the same molecule, in [3], the half-maximal inhibitory concentration (IC50) was 161 µM.
Regarding `COc1c(N2CCNC(C)C2)c(F)cc2c(=O)c(C(=O)O)cn(C3CC3)c12` (stereo unspecified) [GATIFLOXACIN], the minimum inhibitory concentration (MIC) with Bacillus subtilis was 0.5 µg/mL (≈ 1.33 µM); in [1], 0.0625 µg/mL (≈ 0.166 µM); in the experiment with Streptococcus pneumoniae it was 0.25 µg/mL (≈ 0.666 µM); against Shigella flexneri, 0.0625 µg/mL (≈ 0.166 µM); with Pseudomonas aeruginosa, 2 µg/mL (≈ 5.33 µM); against Escherichia coli it was 1 µg/mL (≈ 2.66 µM). The MIC in the experiment with Klebsiella pneumoniae came to 0.5 µg/mL (≈ 1.33 µM); against Serratia marcescens, 0.5 µg/mL (≈ 1.33 µM); in the experiment with Staphylococcus aureus, 0.25 µg/mL (≈ 0.666 µM); in [2], 0.0625 µg/mL (≈ 0.166 µM); with Enterococcus faecalis, 0.5 µg/mL (≈ 1.33 µM); against Micrococcus luteus, 1 µg/mL (≈ 2.66 µM). This molecule also came in with a 50% inhibitory concentration (IC50) in experiment [3] of 596 µM.
